Source: PubChem
Hits are enriched below; roughly 5.8% of the tested compounds scored in any of these assays.
T cruzi growth-1: blocks T. cruzi growth in NIH3T3 culture. T. cruzi beta-gal in NIH3T3, GalScreen luminescence, 90 h. inhibition, % at 8.34 µM. 5.9% of 77,000 active;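 active = mean inhibition above about 93%, with at least 55% of replicates each passing it, limit read from the data, passing the limit was not always enough; inconclusive = only one of those two conditions holds; inactive = neither condition holds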
IDH1 mut inh: inhibitors of human IDH1 R132H; O75874; IDH1 R132H reductase, diaphorase/resazurin fluorescence, 60 min; inhibition, % at 10 µM; 0.18% of 70,000 active; AID 624101; in the data active = inhibition above about 34%; inconclusive = no clear call, values can overlap the other calls; inactive = below about 11%;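 note: 0% = DMSO and 100% = no enzyme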
Pf Dd2 growth: P. falciparum Dd2 growth inhibition; 2.3% of 94,000 active; activity change, % at 10 µM; SYBR Green, 72 h; hits give low values; in the data active = activity change below about -80%; inconclusive = no clear call, values can overlap the other calls
KDM4C inh: inhibitors of human demethylase GASC-1 KDM4C; 0.15% of 96,000 active; GST-KDM4C 2-372, H3K9me3 peptide, LANCE TR-FRET; Q9H3R0; inhibition, % at 12.5 µM; AID 720574;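 active = mean replicate inhibition above about 25%, with at least 55% of replicates also reaching it, limit read from the data, passing the limit was not always enough; inconclusive = only one of those two conditions met; inactive = neither condition met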
Target sequence (Q9H3R0 2-372 limits assumed): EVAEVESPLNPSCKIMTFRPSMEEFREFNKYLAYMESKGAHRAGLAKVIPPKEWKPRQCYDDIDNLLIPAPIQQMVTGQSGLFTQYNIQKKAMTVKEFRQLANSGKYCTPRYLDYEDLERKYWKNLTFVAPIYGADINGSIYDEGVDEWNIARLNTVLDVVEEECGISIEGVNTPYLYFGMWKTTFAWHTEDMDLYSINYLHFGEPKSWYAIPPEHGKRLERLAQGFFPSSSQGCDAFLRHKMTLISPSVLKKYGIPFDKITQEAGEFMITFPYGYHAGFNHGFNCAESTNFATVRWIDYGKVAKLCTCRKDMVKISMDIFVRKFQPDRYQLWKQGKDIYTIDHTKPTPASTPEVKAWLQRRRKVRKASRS
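Material: GST-tagged GASC-1 (JMJD2C) catalytic fragment, aa 2-372. Input: enzyme final amount 10 nM. Medium: HEPES buffer, pH 7.5, plus ascorbate. Reagent: H3K9me3 peptide substrate, Fe(II), 2-oxoglutarate. Doses: single dose. Times: reaction 30 min RT, detection step 1 h RT. Measured by: LANCE TR-FRET. Evaluation: Fall in 671/618 emission ratio as inhibition.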
T cruzi growth-2: inhibitors of T. cruzi proliferation | shares compounds with T cruzi growth-1 | T. cruzi beta-gal in NIH3T3, GalScreen luminescence, 90 h | inhibition, % at 8.35 µM | 72% of 5,600 active | AID 651739;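 active = mean replicate inhibition above about 95% and at least 55% of replicates individually reaching it, limit read from the data; inconclusive = only one of the two criteria is met; inactive = neither criterion is met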
T cruzi growth-3: blocks T. cruzi growth in NIH3T3 host cells; shares compounds with T cruzi growth-1; T. cruzi beta-gal in NIH3T3, GalScreen luminescence, 90 h; inhibition, % at 2.09 µM; 21% of 5,600 active; AID 651740;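 active = mean inhibition above about 95%, with at least 55% of replicates also reaching it, limit read from the data; inconclusive = meets just one of the two conditions; inactive = meets neither condition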;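 note: plate controls were neutral control median for no effect and positive control median for full effect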
3T3 cytotox: kills mouse NIH/3T3 fibroblasts; NIH/3T3 viability, CellTiter-Glo ATP luminescence, 90 h; 14% of 5,600 active; cytotoxicity (signal decrease), % at 8.35 µM; AID 651742; shares compounds with T cruzi growth-1;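 active = mean signal decrease across replicates above about 35% based on untreated-well scatter, with enough replicates individually passing, limit read from the data; inconclusive = no rule stated though some were filed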;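 note: 0% = median of neutral control wells and 100% = median of positive control wells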
NIH3T3 tox 2: kills mouse NIH/3T3 fibroblasts. shares compounds with T cruzi growth-1. NIH/3T3 viability, CellTiter-Glo ATP luminescence, 90 h. inhibition, % at 24.9 µM. 56% of 5,600 active. AID 651744;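 active = mean loss of cell viability signal at or above a set limit, and enough replicates individually reaching it; inconclusive = meets only the mean limit or only the replicate share; inactive = meets neither condition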;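 note: 0% = median of neutral control wells and 100% = median of positive control wells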
* marks the source's active call; other numbers are inactive results.

For N#C[C@H]1[C@H](c2ccc(C#Cc3ccc(F)cc3)cc2)[C@H](CO)N1C(=O)C1CC1 the results were T cruzi growth-1 114*, Pf Dd2 growth -29, KDM4C inh -2, T cruzi growth-2 102*, T cruzi growth-3 76, 3T3 cytotox -13 and NIH3T3 tox 2 80*.
Screening C[C@H](CO)N1C[C@H](C)[C@@H](CN(C)Cc2ccc3c(c2)OCO3)Oc2cc(-c3cccc(C(=O)N(C)C)c3)ccc2S1(=O)=O returned IDH1 mut inh 0, Pf Dd2 growth -71 and KDM4C inh -3.
COc1ccccc1OCC(=O)Nc1sc2c(c1C#N)CCCCC2 was read as IDH1 mut inh 0.
Screening O=C(C[C@@H]1CC[C@@H]2[C@H](COC[C@@H](O)CN2Cc2ccccc2)O1)N[C@@H]1CCN(Cc2ccccc2)C1 returned T cruzi growth-1 inconclusive, Pf Dd2 growth -46, KDM4C inh -1, T cruzi growth-2 inconclusive, T cruzi growth-3 80, 3T3 cytotox -23 and NIH3T3 tox 2 4.
`COc1cccc(S(=O)(=O)Nc2ccc3c(c2)[C@H]2C[C@H](CC(=O)NCc4ccc(Cl)cc4)O[C@@H](CO)[C@H]2O3)c1` gave T cruzi growth-1 146*, IDH1 mut inh -1, Pf Dd2 growth -3, KDM4C inh -6, T cruzi growth-2 108*, T cruzi growth-3 36, 3T3 cytotox -2 and NIH3T3 tox 2 8.
For CN(C)c1ccc2c(c1)[C@@H]1C[C@H](CC(=O)NCc3ccc(Oc4ccccc4)cc3)O[C@@H](CO)[C@@H]1O2 the results were T cruzi growth-1 153*, IDH1 mut inh -3, Pf Dd2 growth -75, T cruzi growth-2 47, T cruzi growth-3 9, 3T3 cytotox 53* and NIH3T3 tox 2 55*.
`CN(C)C(=O)[C@@H]1[C@@H](CO)[C@@H]2Cn3c(ccc(-c4cccc(F)c4)c3=O)[C@H]1N2Cc1ccccc1` gave T cruzi growth-1 103*, KDM4C inh 1, T cruzi growth-2 13, T cruzi growth-3 15, 3T3 cytotox -12 and NIH3T3 tox 2 7.
Screening O=C(NO)c1ccc(C(=O)N/N=C/c2ccc3ccccc3c2O)cc1 returned IDH1 mut inh 0.
For Cc1cccc(S(=O)(=O)N(C)C[C@H]2OCc3ccccc3-c3c(n(C)c4ccccc34)C(=O)N([C@H](C)CO)C[C@@H]2C)c1 the results were T cruzi growth-1 75, Pf Dd2 growth -76 and KDM4C inh -4.
C[C@H]1CCCCO[C@H](CN(C)C(=O)Nc2cccc3ccccc23)[C@@H](C)CN([C@@H](C)CO)C(=O)c2cc(NC(=O)Nc3ccccc3)ccc2O1 was read as T cruzi growth-1 inconclusive, Pf Dd2 growth -9, KDM4C inh 0, T cruzi growth-2 106*, T cruzi growth-3 113*, 3T3 cytotox 1 and NIH3T3 tox 2 -9.
CC1(C)Cc2c(sc3c2c2ncnn2c2nnc(SCC(=O)NCc4ccccc4)n32)CO1 was read as IDH1 mut inh 0.
For CC(C)CC#Cc1ccc2c(c1)O[C@@H](CN(C)C(=O)c1ccncc1)[C@@H](C)CN([C@H](C)CO)S2(=O)=O the results were T cruzi growth-1 104*, IDH1 mut inh 2, Pf Dd2 growth -12, KDM4C inh 10, T cruzi growth-2 107*, T cruzi growth-3 73, 3T3 cytotox 32 and NIH3T3 tox 2 71*.
For CCOC(=O)c1c(NC(=O)c2ccc(C)c(S(=O)(=O)N3CCOCC3)c2)sc(C)c1C the results were IDH1 mut inh 0.
Cc1cccc(-c2ccc([C@H]3[C@H](CO)N4CCCCN(Cc5cccnc5)C[C@@H]34)cc2)c1 was read as T cruzi growth-1 104*, Pf Dd2 growth -64, T cruzi growth-2 106*, T cruzi growth-3 68, 3T3 cytotox 22 and NIH3T3 tox 2 101*.
C[C@H]1CCCCO[C@H](CN(C)Cc2ccc3c(c2)OCO3)[C@@H](C)CN([C@@H](C)CO)C(=O)c2cc(NS(=O)(=O)c3ccc(F)cc3)ccc2O1 was read as T cruzi growth-1 58, IDH1 mut inh 1, Pf Dd2 growth -39 and KDM4C inh 1.
CCC(=O)N1CCCCN2[C@@H](CO)[C@@H](c3ccc(C#Cc4cccnc4)cc3)[C@@H]2C1 was read as T cruzi growth-1 111*, Pf Dd2 growth -24, KDM4C inh 1, T cruzi growth-2 102*, T cruzi growth-3 76, 3T3 cytotox 8 and NIH3T3 tox 2 8.
For C[C@@H]1CN([C@H](C)CO)S(=O)(=O)c2ccc(C#Cc3ccccc3)cc2O[C@H]1CN(C)C(=O)Cc1ccccn1 the results were T cruzi growth-1 inconclusive, IDH1 mut inh 0, Pf Dd2 growth inconclusive, KDM4C inh 0, T cruzi growth-2 100*, T cruzi growth-3 24, 3T3 cytotox 24 and NIH3T3 tox 2 85*.
CN1C(=O)c2cc(NC(=O)c3ccc(F)c(F)c3)ccc2OC[C@@H]2O[C@H](CC(=O)N[C@@H]3CCN(Cc4ccccc4)C3)CC[C@H]21 was read as T cruzi growth-1 106*, KDM4C inh 0, T cruzi growth-2 114*, T cruzi growth-3 50, 3T3 cytotox -14 and NIH3T3 tox 2 -10.
For COc1ccc(S(=O)(=O)Nc2ccc3c(c2)CC(=O)N([C@H](C)CO)C[C@H](C)[C@@H](CN(C)Cc2ccccc2)O3)cc1 the results were T cruzi growth-1 99*, IDH1 mut inh -6, Pf Dd2 growth -35, KDM4C inh 0, T cruzi growth-2 104*, T cruzi growth-3 45, 3T3 cytotox -10 and NIH3T3 tox 2 -17.
For Cc1ccc(C(C)C)c(OCCSc2nc3ncnc(N)c3[nH]2)c1 the results were IDH1 mut inh 0.
`CO[C@H](CN(C)S(=O)(=O)c1cccc(Cl)c1)[C@H](C)CN([C@H](C)CO)S(=O)(=O)c1ccc(Cl)cc1` gave T cruzi growth-1 inconclusive, IDH1 mut inh 0, Pf Dd2 growth -3, KDM4C inh -2, T cruzi growth-2 99*, T cruzi growth-3 20, 3T3 cytotox 47* and NIH3T3 tox 2 68*.
For O=C(CSc1nnc(-c2ccccc2Br)o1)c1ccc2c(c1)OCCO2 the results were IDH1 mut inh 0.
